Each block holds one compound with its values, some of them ahead of it.
Columns and labels:
Assay type in all cases: ADME, organism-based, Macaca mulatta
[1] = Drug level in normal rhesus monkey pons assessed as standard uptake value at 81.2 MBq, iv after 14 mins by microPET; conditions: in vivo
[2] = Drug level in normal rhesus monkey thalamus assessed as standard uptake value at 81.2 MBq, iv after 57.5 mins by microPET; conditions: in vivo
[3] = Drug level in normal rhesus monkey cerebellum assessed as standard uptake value at 81.2 MBq, iv after 135 mins by microPET; conditions: in vivo, 2.25 h
Procedure, shortened: (§1)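 One normal rhesus monkey, each tracer given iv via the vena saphena (81.2, 96.3 or 109.4 MBq), with 1 day between tracer injections. Dynamic brain μPET over 180 min used frames of 5 × 60 s, 5 × 120 s, 9 × 300 s and 12 × 600 s. Images were reconstructed by filtered back projection with a RAMP filter. Regional time-activity curves were expressed as SUV.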

[4] = Drug level in normal rhesus monkey white matter assessed as standard uptake value at 81.2 MBq, iv after 0.5 mins by microPET; conditions: in vivo
[5] = Drug level in normal rhesus monkey pons assessed as standard uptake value at 81.2 MBq, iv after 1.5 mins by microPET; conditions: in vivo, 0.025 h
[6] = Drug level in normal rhesus monkey pons assessed as standard uptake value at 81.2 MBq, iv after 4.5 mins by microPET; conditions: in vivo, 0.075 h
[7] = Drug level in normal rhesus monkey frontal cortex assessed as standard uptake value at 81.2 MBq, iv after 57.5 mins by microPET; conditions: in vivo
[8] = Drug level in normal rhesus monkey white matter assessed as standard uptake value at 81.2 MBq, iv after 75 mins by microPET; conditions: in vivo, 1.25 h
[9] = Drug level in normal rhesus monkey thalamus assessed as standard uptake value at 81.2 MBq, iv after 1.5 mins by microPET; conditions: in vivo, 0.025 h
[10] = Drug level in normal rhesus monkey thalamus assessed as standard uptake value at 96.3 MBq, iv after 105 mins by microPET; conditions: in vivo, 1.75 h
[11] = Drug level in normal rhesus monkey parietal cortex assessed as standard uptake value at 96.3 MBq, iv after 1.5 mins by microPET; conditions: in vivo, 0.025 h
[12] = Drug level in normal rhesus monkey thalamus assessed as standard uptake value at 96.3 MBq, iv after 17.5 mins by microPET; conditions: in vivo
[13] = Drug level in normal rhesus monkey cerebellum assessed as standard uptake value at 96.3 MBq, iv after 85 mins by microPET; conditions: in vivo; procedure, shortened: as §1
[14] = Drug level in normal rhesus monkey frontal cortex assessed as standard uptake value at 96.3 MBq, iv after 57.5 mins by microPET; conditions: in vivo
[15] = Drug level in normal rhesus monkey cerebellum assessed as standard uptake value at 96.3 MBq, iv after 47.5 mins by microPET; conditions: in vivo; procedure, shortened: as §1
[16] = Drug level in normal rhesus monkey thalamus assessed as standard uptake value at 96.3 MBq, iv after 0.5 mins by microPET; conditions: in vivo
[17] = Drug level in normal rhesus monkey frontal cortex assessed as standard uptake value at 96.3 MBq, iv after 12 mins by microPET; conditions: in vivo, 0.2 h
[18] = Drug level in normal rhesus monkey white matter assessed as standard uptake value at 96.3 MBq, iv after 3.5 mins by microPET; conditions: in vivo
[19] = Drug level in normal rhesus monkey frontal cortex assessed as standard uptake value at 96.3 MBq, iv after 145 mins by microPET; conditions: in vivo
[20] = Drug level in normal rhesus monkey frontal cortex assessed as standard uptake value at 109.4 MBq, iv after 63 mins by microPET; conditions: in vivo, 1.05 h
[21] = Drug level in normal rhesus monkey white matter assessed as standard uptake value at 109.4 MBq, iv after 32.5 mins by microPET; conditions: in vivo
[22] = Drug level in normal rhesus monkey pons assessed as standard uptake value at 109.4 MBq, iv after 75 mins by microPET; conditions: in vivo, 1.25 h
[23] = Drug level in normal rhesus monkey parietal cortex assessed as standard uptake value at 109.4 MBq, iv after 22.5 mins by microPET; conditions: in vivo, 0.375 h
[24] = Drug level in normal rhesus monkey cerebellum assessed as standard uptake value at 109.4 MBq, iv after 27.5 mins by microPET; conditions: in vivo
Procedure, shortened: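 Single normal rhesus monkey; each tracer given iv via the vena saphena, with 1 day between tracer injections. Dynamic μPET ran 180 min (5×60 s, 5×120 s, 9×300 s, 12×600 s). Images were reconstructed by filtered back projection with a RAMP filter. Regional time-activity curves were expressed as SUV.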

[25] = Drug level in normal rhesus monkey cerebellum assessed as standard uptake value at 109.4 MBq, iv after 9.5 mins by microPET; conditions: in vivo
[26] = Drug level in normal rhesus monkey thalamus assessed as standard uptake value at 109.4 MBq, iv after 0.125 mins by microPET; conditions: in vivo, 7 s
[27] = Drug level in normal rhesus monkey pons assessed as standard uptake value at 109.4 MBq, iv after 105 mins by microPET; conditions: in vivo, 1.75 h
[28] = Drug level in normal rhesus monkey parietal cortex assessed as standard uptake value at 109.4 MBq, iv after 27.5 mins by microPET; conditions: in vivo
[29] = Drug level in normal rhesus monkey frontal cortex assessed as standard uptake value at 109.4 MBq, iv after 0.875 mins by microPET; conditions: in vivo, 52 s
[30] = Drug level in normal rhesus monkey thalamus assessed as standard uptake value at 109.4 MBq, iv after 47.5 mins by microPET; conditions: in vivo
[31] = Drug level in normal rhesus monkey pons assessed as standard uptake value at 109.4 MBq, iv after 117 mins by microPET; conditions: in vivo, 1.95 h
[32] = Drug level in normal rhesus monkey pons assessed as standard uptake value at 152.9 MBq, iv after 32.5 mins by microPET; conditions: in vivo
[33] = Drug level in normal rhesus monkey cerebellum assessed as standard uptake value at 152.9 MBq, iv after 14 mins by microPET; conditions: in vivo
Procedure, shortened: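 One normal rhesus monkey received each tracer via the vena saphena, with 1 day between injections. Dynamic μPET ran 180 min for 18F tracers (5×60 s, 5×120 s, 9×300 s, 12×600 s) and 90 min for the 11C tracer (5×60 s, 5×120 s, 9×300 s, 3×600 s). Filtered back-projection reconstruction (RAMP filter) was used. Time-activity curves were drawn to give regional SUV.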

[34] = Drug level in normal rhesus monkey thalamus assessed as standard uptake value at 152.9 MBq, iv after 75 mins by microPET; conditions: in vivo, 1.25 h
[35] = Drug level in normal rhesus monkey frontal cortex assessed as standard uptake value at 152.9 MBq, iv after 27.5 mins by microPET; conditions: in vivo
Procedure, shortened: (§2)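 Single normal rhesus monkey; tracer given iv via the vena saphena, 1 day apart from the other tracer injections. Dynamic μPET ran 90 min (5×60 s, 5×120 s, 9×300 s, 3×600 s). Images were reconstructed by filtered back projection with a RAMP filter. Regional time-activity curves were expressed as SUV.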

[36] = Drug level in normal rhesus monkey frontal cortex assessed as standard uptake value at 152.9 MBq, iv after 57.5 mins by microPET; conditions: in vivo; procedure, shortened: as §2

SUV [1]: 4.757
SUV [2]: 5.552
SUV [3]: 1.594
SUV [4]: 0.621
SUV [5]: 2.731
SUV [6]: 5.172
SUV [7]: 5.004
SUV [8]: 3.823
SUV [9]: 2.705
Compound: CNc1ccc2nc(-c3ccc([18F])cc3)sc2c1

SUV [10]: 2.08
SUV [11]: 1.7
SUV [12]: 2.3
SUV [13]: 1.03
SUV [14]: 2.01
SUV [15]: 1.23
SUV [16]: 0.63
SUV [17]: 1.99
SUV [18]: 1.15
SUV [19]: 1.44
Compound: CN(C)c1ccc2nc(-c3ccc([18F])cc3)sc2c1

SUV [20]: 4.56
SUV [21]: 3.36
SUV [22]: 4.79
SUV [23]: 4.93
SUV [24]: 4.16
SUV [25]: 5.44
SUV [26]: 0
SUV [27]: 4.79
SUV [28]: 4.84
SUV [29]: 1.73
SUV [30]: 5.56
SUV [31]: 4.76
Compound: Nc1ccc2nc(-c3ccc([18F])cc3)sc2c1

SUV [32]: 1.365
SUV [33]: 2.11
SUV [34]: 0.731
SUV [35]: 1.215
SUV [36]: 0.692
Compound: [11CH3]Nc1ccc(-c2nc3ccc(O)cc3s2)cc1 [PITTSBURGH COMPOUND B]

From ChEMBL document CHEMBL1154674, “Synthesis and evaluation of three 18F-labeled aminophenylbenzothiazoles as amyloid imaging agents” (J Med Chem, 2009)
